Screening results: PubChem, several laboratories
Compounds with a hit are over-represented: about 4.9% of the library has one in this group of screens.
NF-kB neuron act: NF-kB expression increase, human neuronal cells | actives 1.6% (n = 190,000) | AID 1239 | fold change at 12.5 µM | NF-kB reporter expression; stronger effect = higher value; in the data active = fold change above about 3.3
STAT1 act: increases IFN-gamma driven STAT1 reporter signal; actives 2.6% (n = 200,000); AID 932; NIH 3T3 STAT1-luciferase reporter, luminescence; 100% = IFN-gamma alone, no compound; activation (% of control), % at 5.5 µM;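 active = activation above the screen-wide mean activation plus 3 SD, cut at about 130% in these data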;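 note: raw ratio to IFN-gamma control signal so 100% means no change and 0% no light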
STAT3 activator: STAT3 signaling activation; U3A cells, IL-6 STAT3-luciferase reporter, luminescence; 100% = signal with IL-6 EC80 alone; activation (% of control), % at 5.6 µM; actives 0.91% (n = 190,000); AID 871;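 active = activation above the screen-wide mean of compound activation plus 3 SD, cut at about 130% in these data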;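 note: 0% = background luminescence of wells with medium and substrate only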
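System – human U3A cells carrying STAT3-luciferase construct · Probe or stimulus – Interleukin-6, 33 ng/mL · Schedule – compound 1 h, then IL-6 6 h at 37 °C · Signal – luminescence from STAT3-driven luciferase reporter · Evaluation – percent of IL-6-only median luminescence · Benchmarks – IL-6-only high control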
STAT1 blocker: inhibitors of IFN-gamma induced STAT1 signaling; NIH 3T3 STAT1-luciferase reporter, luminescence; inhibition, % at 5.5 µM; actives 0.35% (n = 200,000);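 active = inhibition above a set limit, the mean inhibition across all tested compounds plus 3 SD, cut at about 34% in these data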;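 note: 0% = IFN-gamma with DMSO and 100% = IFN-gamma with 300 µM nifuroxazide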
STAT3 inh-1: STAT3 signaling inhibition; U3A cells, IL-6 STAT3-luciferase reporter, luminescence; host cell line lacks STAT1; actives 0.89% (n = 190,000); AID 862; inhibition, % at 5.5 µM;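 active = inhibition above the mean inhibition across all screened compounds plus 3 SD, cut at about 44% in these data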;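 note: 0% = DMSO only wells and 100% = 100 µM nifuroxazide control wells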
APP 5'UTR act: APP 5'UTR luciferase reporter activation; activation, % at 2 µM; SH-SY5Y APP 5'UTR luciferase reporter, luminescence; zero percent = DMSO vehicle wells; actives 1% (n = 190,000);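 active = activation above a set limit, based on mean plus 3 SD of controls, cut at about 140% in these data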
STAT3 inh-2: confirmation of STAT3 signaling inhibitors; shares compounds with STAT3 inh-1; U3A cells, IL-6 STAT3 luciferase reporter, luminescence; cell line lacks STAT1; inhibition, % at 5.7 µM; actives 45% (n = 1,200);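 active = inhibition above the hit cutoff computed for the primary STAT3 screen, cut at about 44% in these data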;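 note: 0% = IL-6 plus DMSO and 100% = IL-6 plus nifuroxazide control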
NFkB inh 2: inhibits NF-kappaB, counter-screen to STAT3 inhibitors. shares compounds with STAT3 inh-1. actives 36% (n = 1,200). HEK293T NF-kB luciferase reporter, TNF-alpha induced. inhibition, % at 5.7 µM;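 active = inhibition above the mean of solvent-only control wells plus 3 SD, cutoff set per campaign, cut at about 13% in these data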;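 note: 0% = TNF-alpha with DMSO and 100% = TNF-alpha with MG high control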
STAT1 inh 2: counter-screen for STAT3 inhibitors: STAT1 inhibition; shares compounds with STAT3 inh-1; NIH 3T3 STAT1-luciferase reporter, IFN-gamma induced, luminescence; inhibition, % at 5.7 µM; actives 27% (n = 1,200); AID 1317;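 active = inhibition above the mean plus 3 SD of solvent-only control wells, limit set per screening run, cut at about 16% in these data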;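 note: 0% = DMSO with IFN-gamma and 100% = nifuroxazide control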
Numbers without * were called inactive.

What do the screens show for `Clc1c(CSc2nc3ccccc3o2)nc2ccccn12`?
NF-kB neuron act: 5.5*; STAT1 act: 137*; STAT3 activator: 64; STAT1 blocker: -40; STAT3 inh-1: 45*; APP 5'UTR act: 172*; STAT3 inh-2: 2; NFkB inh 2: -22; STAT1 inh 2: -94

What do the screens show for `Cc1ccc(OCC(=O)c2cc(C)n(-c3ccccc3)c2C)c([N+](=O)[O-])n1`?
NF-kB neuron act: 0.97; STAT1 act: 75; STAT3 activator: 50; STAT1 blocker: 27; STAT3 inh-1: 61*; APP 5'UTR act: -29; STAT3 inh-2: 45*; NFkB inh 2: 15*; STAT1 inh 2: 3

How did Cc1ccc(C(=S)N2CCN(Cc3ccccc3)CC2)s1 do in these assays?
NF-kB neuron act: 1.1; STAT1 act: 97; STAT3 activator: 101; STAT1 blocker: 3; STAT3 inh-1: 6; APP 5'UTR act: 11

What do the screens show for `c1ccc(CC2CCN(c3ncnc4sccc34)CC2)cc1`?
NF-kB neuron act: 1.7; STAT1 act: 75; STAT3 activator: 32; STAT1 blocker: 26; STAT3 inh-1: 83*; APP 5'UTR act: 25; STAT3 inh-2: 79*; NFkB inh 2: 12; STAT1 inh 2: 8

What do the screens show for `O=C(Nc1ccc2oc(-c3ccccc3)nc2c1)c1ccncc1`?
NF-kB neuron act: 1.1; STAT1 act: 105; STAT3 activator: 67; STAT1 blocker: -6; STAT3 inh-1: 46*; APP 5'UTR act: 28; STAT3 inh-2: 35; NFkB inh 2: 3; STAT1 inh 2: -8

How did COc1cccc(-c2nc3ccccc3s2)c1O do in these assays?
NF-kB neuron act: 6.4*; STAT1 act: 123; STAT3 activator: 65; STAT1 blocker: -27; STAT3 inh-1: 44*; APP 5'UTR act: 212*; STAT3 inh-2: -4; NFkB inh 2: -11; STAT1 inh 2: -43

Results for O=S(=O)(NCc1cc(-c2ccccc2Cl)no1)c1ccccc1 ?
NF-kB neuron act: 1; STAT1 act: 96; STAT3 activator: 95; STAT1 blocker: 4; STAT3 inh-1: 12; APP 5'UTR act: -21

What do the screens show for `O=C(CCNC(=O)OCc1ccccc1)NC1CCCCCC1`?
NF-kB neuron act: 1; STAT1 act: 104; STAT3 activator: 100; STAT1 blocker: -5; STAT3 inh-1: 4; APP 5'UTR act: -1

Results for CSc1cccc(NC(=O)Cc2ccccc2[N+](=O)[O-])c1 ?
NF-kB neuron act: 1.1; STAT1 act: 93; STAT3 activator: 109; STAT1 blocker: 7; STAT3 inh-1: -11; APP 5'UTR act: 4

How did Cc1ccccc1Nc1nc(N)c2ccccc2n1 do in these assays?
NF-kB neuron act: 8.9*; STAT1 act: 108; STAT3 activator: 52; STAT1 blocker: -8; STAT3 inh-1: 61*; APP 5'UTR act: 144*; STAT3 inh-2: 18; NFkB inh 2: -27; STAT1 inh 2: -70

What do the screens show for `CC1(C)C(c2ccccc2)=NC(c2ccc(Br)cc2)N1O` (stereo unspecified)?
NF-kB neuron act: 1.1; STAT1 act: 100; STAT3 activator: 89; STAT1 blocker: -2; STAT3 inh-1: 19; APP 5'UTR act: -3

What do the screens show for `N/C(=N\NC(=O)c1cccs1)c1cc2ccccc2oc1=O`?
NF-kB neuron act: 1.4; STAT1 act: 105; STAT3 activator: 92; STAT1 blocker: -6; STAT3 inh-1: 9; APP 5'UTR act: 39

What do the screens show for `Cc1cc2c(cc1C)CSC(c1c(O)ccc3ccccc13)SC2`?
NF-kB neuron act: 1.1; STAT1 act: 103; STAT3 activator: 101; STAT1 blocker: -3; STAT3 inh-1: 7; APP 5'UTR act: 21

How did CC(C)CC(=O)NNC(=O)C(C)C do in these assays?
NF-kB neuron act: 1; STAT1 act: 104; STAT3 activator: 95; STAT1 blocker: -4; STAT3 inh-1: 6; APP 5'UTR act: 15

How did Cc1ccccc1C(=O)Nc1ccc(C(=O)N/N=C/c2ccncc2)cc1 do in these assays?
NF-kB neuron act: 0.7; STAT1 act: 97; STAT3 activator: 99; STAT1 blocker: 2; STAT3 inh-1: 12; APP 5'UTR act: -2

What do the screens show for `O=C(CSc1n[nH]c(-c2ccccc2)n1)c1ccc(O)c(O)c1`?
NF-kB neuron act: 0.91; STAT1 act: 96; STAT3 activator: 100; STAT1 blocker: 6; STAT3 inh-1: 7; APP 5'UTR act: -9

Results for N/C(=N\OC(=O)c1ccccc1Cl)c1cccnc1 ?
NF-kB neuron act: 5.7*; STAT1 act: 140*; STAT3 activator: 107; STAT1 blocker: -47; STAT3 inh-1: -7; APP 5'UTR act: 109

Results for COc1cc(/C=N/NC(=O)CCC(=O)NCc2ccccc2)cc(OC)c1OC ?
NF-kB neuron act: 1.4; STAT1 act: 95; STAT3 activator: 113; STAT1 blocker: 5; STAT3 inh-1: -11; APP 5'UTR act: -7

How did COC(=O)c1ccc(/C=N/NC(=O)c2cccc(F)c2)cc1 do in these assays?
NF-kB neuron act: 2.6; STAT1 act: 130*; STAT3 activator: 95; STAT1 blocker: -33; STAT3 inh-1: 16; APP 5'UTR act: 98

How did COc1ccc(N/C=C\C(=O)c2ccc(Br)cc2)cc1OC do in these assays?
NF-kB neuron act: 1.7; STAT1 act: 113; STAT3 activator: 95; STAT1 blocker: -15; STAT3 inh-1: 6; APP 5'UTR act: 42

How did CCc1cccc(NC(=O)CCCSc2nc3ccccc3[nH]2)c1 do in these assays?
NF-kB neuron act: 0.87; STAT1 act: 93; STAT3 activator: 109; STAT1 blocker: 8; STAT3 inh-1: -5; APP 5'UTR act: -11

What do the screens show for `Clc1ccc(CCNc2ncnc3nc[nH]c23)cc1`?
NF-kB neuron act: 0.97; STAT1 act: 98; STAT3 activator: 61; STAT1 blocker: 3; STAT3 inh-1: 52*; APP 5'UTR act: -2; STAT3 inh-2: 35; NFkB inh 2: 1; STAT1 inh 2: -13

What do the screens show for `C=CCn1c(C)cc(C(=O)COc2ccc(C)nc2[N+](=O)[O-])c1C`?
NF-kB neuron act: 0.54; STAT1 act: 80; STAT3 activator: 56; STAT1 blocker: 23; STAT3 inh-1: 54*; APP 5'UTR act: 16; STAT3 inh-2: 3; NFkB inh 2: 5; STAT1 inh 2: -17
